Experimental data: ChEMBL document CHEMBL5653623 (J Pharmacol Exp Ther, 2015)
Calls of active or inactive are those of the source. No cut-off for these calls is given here.

Assays:
[1] = Inhibition of adenosine transporter (unknown origin); parameters: species or system Homo sapiens
How it was run: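 Radioligand binding selectivity screen was run at 10 μM, mean of three determinations. Where inhibition exceeded 50%, full concentration-displacement curves were run in triplicate and IC50 was obtained by nonlinear least-squares regression.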

[2] = Cmax in C57Bl/6 mouse at 2 mg/kg, iv measured after 480 mins by LC-MS/MS analysis; type: ADME, organism-based; conditions: in vivo
How it was run: (§1)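 Male C57Bl/6 mice (20-25 g) given a single IV dose (2 mg/kg) or oral dose (10 mg/kg). Blood was sampled at 5, 15, 30, 60, 120, 240, 360 and 480 min and plasma prepared by centrifugation. Plasma drug levels were measured by LC/MS/MS. Values are mean (CV%), N=3.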

[3] = Cmax in C57Bl/6 mouse at 10 mg/kg, po measured after 480 mins by LC-MS/MS analysis; type: ADME, organism-based; conditions: in vivo; how it was run: as §1
[4] = Tmax in C57Bl/6 mouse at 10 mg/kg, po measured after 480 mins by LC-MS/MS analysis; type: ADME, organism-based; conditions: in vivo; how it was run: as §1
[5] = Unbound brain concentration in C57Bl/6 mouse at 30 mg/kg, po administered for 1 hr; type: ADME, organism-based; conditions: in vivo
[6] = molecular target: Leucine-rich repeat serine/threonine-protein kinase 2 (Mus musculus) (UniProt Q5S006); assay: In vivo inhibition of LRRK2 in C57Bl/6 mouse brain assessed as decrease in pSer935 LRRK2 at 10 to 100 mg/kg, po measured after 1 hr by Western blotting analysis relative to control; type: functional, organism-based; conditions: dose 10-100 mg/kg
How it was run: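 Male C57Bl/6 mice, 20-25 g. Single oral dose of 1-100 mg/kg suspended in 30% Captisol (10 mL/kg), or vehicle, given 1 h before CO2 euthanasia. Cortex frozen on dry ice and pSer935 LRRK2 read by Western blot. n = 5 per group.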

[7] = Toxicity in C57Bl/6 mouse assessed as change in body weight measured after 11 days; conditions: in vivo, 264 h, time 11 day
How it was run: (§2)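 Male C57Bl/6 mice, singly housed on a reversed 12 h light cycle, were fed diet formulated to give 3, 10, 30, 60 or 120 mg/kg/day (assumes 3 g/day intake) or untreated diet for 11 days. Body weight and food intake were monitored. Spontaneous locomotion and rearing were recorded over 60 min. On day 11, mice were euthanized 4, 8 or 24 h after dark onset and plasma and brain drug levels measured; n = 5 per group.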

[8] = molecular target: Leucine-rich repeat serine/threonine-protein kinase 2 (Mus musculus) (UniProt Q5S006); assay: In vivo inhibition of LRRK2 in C57Bl/6 mouse brain assessed as reduction in pSer935 LRRK2 administered for 11 days and measured after 4 hrs by Western blotting analysis; type: functional, organism-based; conditions: dose 3-120 mg/kg, time 11.0 day
How it was run: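 Male C57Bl/6 mice, singly housed on a reversed light cycle. Fed drug diet targeted to 3, 10, 30, 60 or 120 mg/kg/day (assuming 3 g/day intake), or untreated diet, for 11 days. Killed 4, 8 or 24 h after dark-cycle onset, n = 5 per group. Cortex immunoblotted for pSer935/total LRRK2 and total LRRK2/GAPDH. Total LRRK2 detected with MJFF2 antibody.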

[9] = molecular target: Leucine-rich repeat serine/threonine-protein kinase 2 (Mus musculus) (UniProt Q5S006); assay: In vivo inhibition of LRRK2 in C57Bl/6 mouse kidney assessed as total LRRK2 protein level at 10 to 120 mg/kg administered for 11 days and measured after 8 hrs by Western blotting analysis; type: functional, organism-based; conditions: dose 10-120 mg/kg, time 11.0 day
How it was run: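 Same 11-day in-diet design in male C57Bl/6 mice: 3-120 mg/kg/day or untreated diet, killed 4, 8 or 24 h after dark-cycle onset, n = 5 per group. Kidneys dissected for Western blot of pSer935 and total LRRK2, with total LRRK2 detected by MJFF-2 antibody.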

[10] = Unbound brain concentration in C57Bl/6 mouse administered for 11 days and measured after 24 hrs; type: ADME, tissue-based; conditions: in vivo, 264 h, time 11 day; how it was run: as §2
Mus musculus [11] = assay: Effect on food intake in MitoPark mouse at 30 mg/kg administered for 15 weeks; type: functional, organism-based
How it was run: (§3)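 MitoPark mice, 5 weeks old, were allocated by baseline 60-min LMA to untreated diet or diet targeting 30 mg/kg/day (reformulated every 3 weeks). Wild-type littermates received vehicle diet. Body weight and food intake were recorded weekly. 60-min LMA (distance, rearing) was run at 8, 11, 14 and 17 weeks of age.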

[12] = molecular target: Leucine-rich repeat serine/threonine-protein kinase 2 (Mus musculus) (UniProt Q5S006); assay: In vivo inhibition of LRRK2 in MitoPark mouse brain assessed as total LRRK2 protein level in presence of MJFF-2 antibody by Western blotting analysis; type: functional, organism-based
How it was run: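 MitoPark mice fed diet targeted to 30 mg/kg/day, or untreated diet, from 5 weeks of age. Cortex collected after 3, 9 or 15 weeks of treatment, n = 10 per group. Blots probed for pSer935 LRRK2, total LRRK2 (MJFF-2 antibody) and GAPDH. pSer935 reported relative to vehicle-diet MitoPark mice.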

Mus musculus [13] = assay: Effect on behavioral phenotype in 8 weeks old MitoPark mouse assessed as rearing behavior at 30 mg/kg/day administered for 3 weeks and measured after 60 mins; type: functional, organism-based; how it was run: as §3
Mus musculus [14] = assay: Effect on behavioral phenotype in MitoPark mouse at baseline assessed as higher rearing behavior at 30 mg/kg/day administered for 3 weeks and measured after 60 mins; type: functional, organism-based; how it was run: as §3
Mus musculus [15] = assay: Effect on behavioral phenotype in 11 weeks old MitoPark mouse assessed as decreased locomotor activity at 30 mg/kg/day administered for 6 weeks and measured after 60 mins truScan photo beam activity system analysis; type: functional, organism-based; how it was run: as §3
Mus musculus [16] = assay: Effect on behavioral phenotype in 11 weeks old MitoPark mouse assessed as decreased rearing behavior at 30 mg/kg/day administered for 6 weeks and measured after 60 mins; type: functional, organism-based; how it was run: as §3
Mus musculus [17] = assay: Effect on behavioral changes in 8 weeks old MitoPark mouse striatum assessed as DOPAC level at 30 mg/kg/day administered for 3 weeks by HPLC analysis; type: functional
How it was run: (§4)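 Striatum from MitoPark mice on diet targeting 30 mg/kg/day or vehicle diet (wild-type littermate controls) was homogenized by sonication in 0.1 M acid at 0.1 g/mL. Samples were held 60 min at 4 °C and centrifuged. Dopamine, DOPAC and HVA were measured by HPLC with electrochemical detection against a 3,4-DHBA internal standard and standard curves. Mean ± SEM.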

Mus musculus [18] = assay: Effect on behavioral changes in 14 weeks old MitoPark mouse striatum assessed as DOPAC level at 30 mg/kg/day by HPLC analysis; type: functional; how it was run: as §4
Mus musculus [19] = assay: Effect on behavioral changes in 8 weeks old MitoPark mouse striatum assessed as TH level at 30 mg/kg/day administered for 3 weeks by […] relative to control; type: functional
[20] = molecular target: Leucine-rich repeat serine/threonine-protein kinase 2 (Mus musculus) (UniProt Q5S006); assay: In vivo inhibition of LRRK2 in 20 weeks old MitoPark mouse kidney assessed as reduction in pSer935 LRRK2 level at 30 mg/kg/day administered for 15 weeks by Western blotting analysis; type: functional, organism-based
How it was run: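 MitoPark mice on drug-containing diet targeted to 30 mg/kg/day from 5 weeks of age, with the diet reformulated every 3 weeks to hold the target. Untreated-diet MitoPark and wild-type littermate controls. Killed by CO2 at 20 weeks of age. Lung and kidney taken from 5 mice per group for pSer935 and total LRRK2 immunoblots.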

Mus musculus [21] = assay: Effect on histological changes in 20 weeks old MitoPark mouse lung assessed as slight enlargement of alveolar epithelial cells at 30 mg/kg/day administered for 15 weeks by hematoxylin and eosin staining based microscopic analysis; type: functional, organism-based
How it was run: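 MitoPark mice were fed diet targeting 30 mg/kg/day or vehicle for 15 weeks and euthanized at 20 weeks of age (n=5/group). Kidney and lung were fixed in 10% neutral buffered formalin, paraffin-embedded, sectioned at 5 µm, H&E-stained and examined microscopically.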

Chain of Leucine-rich repeat serine/threonine-protein kinase 2 (Mus musculus) (Q5S006 whole entry): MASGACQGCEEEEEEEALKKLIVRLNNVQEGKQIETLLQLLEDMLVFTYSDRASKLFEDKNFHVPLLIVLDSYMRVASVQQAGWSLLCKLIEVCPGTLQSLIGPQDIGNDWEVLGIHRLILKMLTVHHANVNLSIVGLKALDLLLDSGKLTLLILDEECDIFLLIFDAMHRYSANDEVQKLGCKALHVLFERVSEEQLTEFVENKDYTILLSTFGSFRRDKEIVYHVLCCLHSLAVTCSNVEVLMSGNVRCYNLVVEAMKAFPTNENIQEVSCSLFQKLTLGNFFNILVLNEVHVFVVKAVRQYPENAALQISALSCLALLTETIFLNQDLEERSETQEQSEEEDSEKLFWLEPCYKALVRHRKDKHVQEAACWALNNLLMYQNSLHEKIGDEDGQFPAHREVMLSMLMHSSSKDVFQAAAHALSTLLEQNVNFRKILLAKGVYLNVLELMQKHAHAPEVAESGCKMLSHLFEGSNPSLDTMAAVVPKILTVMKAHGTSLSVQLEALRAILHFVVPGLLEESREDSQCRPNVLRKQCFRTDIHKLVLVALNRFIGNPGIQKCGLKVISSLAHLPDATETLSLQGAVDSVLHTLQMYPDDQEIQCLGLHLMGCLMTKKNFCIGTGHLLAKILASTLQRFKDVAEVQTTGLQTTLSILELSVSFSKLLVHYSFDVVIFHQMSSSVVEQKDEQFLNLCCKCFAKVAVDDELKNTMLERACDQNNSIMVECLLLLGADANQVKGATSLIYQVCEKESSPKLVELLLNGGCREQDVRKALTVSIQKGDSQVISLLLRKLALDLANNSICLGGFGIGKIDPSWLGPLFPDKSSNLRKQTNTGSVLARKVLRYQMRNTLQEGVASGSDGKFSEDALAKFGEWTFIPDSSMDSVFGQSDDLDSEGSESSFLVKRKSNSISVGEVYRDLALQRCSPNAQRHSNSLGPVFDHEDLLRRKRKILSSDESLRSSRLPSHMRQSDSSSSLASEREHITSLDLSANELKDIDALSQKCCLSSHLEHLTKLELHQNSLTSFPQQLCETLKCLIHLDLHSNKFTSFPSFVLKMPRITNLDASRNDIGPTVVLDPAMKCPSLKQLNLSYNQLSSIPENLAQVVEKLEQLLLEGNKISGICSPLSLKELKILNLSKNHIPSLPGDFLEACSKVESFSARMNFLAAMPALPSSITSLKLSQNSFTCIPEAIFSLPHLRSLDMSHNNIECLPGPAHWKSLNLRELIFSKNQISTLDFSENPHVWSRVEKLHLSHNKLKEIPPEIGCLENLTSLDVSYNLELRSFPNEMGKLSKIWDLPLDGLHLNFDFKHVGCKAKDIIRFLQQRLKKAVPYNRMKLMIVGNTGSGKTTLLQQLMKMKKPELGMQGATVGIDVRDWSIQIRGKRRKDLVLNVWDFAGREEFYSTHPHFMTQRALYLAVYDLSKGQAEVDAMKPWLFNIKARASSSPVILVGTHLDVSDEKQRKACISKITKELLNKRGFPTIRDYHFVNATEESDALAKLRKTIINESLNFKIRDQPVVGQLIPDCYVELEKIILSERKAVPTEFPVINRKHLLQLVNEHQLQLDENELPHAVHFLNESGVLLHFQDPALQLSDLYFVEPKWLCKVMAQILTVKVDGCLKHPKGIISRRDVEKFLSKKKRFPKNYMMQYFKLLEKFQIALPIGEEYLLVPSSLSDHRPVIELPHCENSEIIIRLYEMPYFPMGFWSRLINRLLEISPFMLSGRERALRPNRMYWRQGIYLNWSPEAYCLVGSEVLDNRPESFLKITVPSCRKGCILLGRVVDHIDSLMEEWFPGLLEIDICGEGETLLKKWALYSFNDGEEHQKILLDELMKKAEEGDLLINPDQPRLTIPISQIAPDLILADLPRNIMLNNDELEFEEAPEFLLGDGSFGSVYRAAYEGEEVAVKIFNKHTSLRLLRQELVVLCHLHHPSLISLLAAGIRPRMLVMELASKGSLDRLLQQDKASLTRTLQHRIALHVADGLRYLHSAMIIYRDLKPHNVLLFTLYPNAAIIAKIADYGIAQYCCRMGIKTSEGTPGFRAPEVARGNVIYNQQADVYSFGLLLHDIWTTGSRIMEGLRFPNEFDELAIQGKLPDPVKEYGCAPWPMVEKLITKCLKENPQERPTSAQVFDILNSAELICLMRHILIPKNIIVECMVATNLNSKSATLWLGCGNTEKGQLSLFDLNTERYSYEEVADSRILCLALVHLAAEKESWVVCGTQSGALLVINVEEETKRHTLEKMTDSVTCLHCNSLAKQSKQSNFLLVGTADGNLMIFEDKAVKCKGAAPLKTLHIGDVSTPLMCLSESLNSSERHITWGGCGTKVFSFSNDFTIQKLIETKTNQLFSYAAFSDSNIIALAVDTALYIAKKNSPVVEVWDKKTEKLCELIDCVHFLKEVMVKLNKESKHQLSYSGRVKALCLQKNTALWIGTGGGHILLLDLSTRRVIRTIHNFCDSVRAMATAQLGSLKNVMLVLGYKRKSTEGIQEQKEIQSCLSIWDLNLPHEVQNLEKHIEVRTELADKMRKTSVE

- IC50 [1]: 9.7 µM
- Cmax [2]: 716 nM
- Cmax [3]: 298 nM
- Tmax [4]: 45 min
- Drug uptake(free) [5]: 91.8 nM
- inhibition [6]: > 90%
- inhibition [8]: Dose-Dependent Effect
- inhibition [9]: Active
- Drug uptake(free) [10]: Active
- inhibition [12]: inactive
- inhibition [20]: Active
Structure (SMILES): C[C@@H]1CN(c2cc(-c3n[nH]c4ccc(OC5(C)CC5)cc34)ncn2)C[C@H](C)O1 [MLi-2]
- Activity [7]: Non-Toxic
- Activity (Mus musculus [11]): inactive
- Activity (Mus musculus [13]): Active
- Activity (Mus musculus [14]): Active
- Activity (Mus musculus [15]): Active
- Activity (Mus musculus [16]): Active
- Activity (Mus musculus [17]): 8966 ng/g
- Activity (Mus musculus [18]): 7521 ng/g
- Activity (Mus musculus [19]): 49.89%
- Activity (Mus musculus [21]): Active
